Experimental data from ChEMBL document CHEMBL1149179, “Synthesis and biological evaluation of a new class of geldanamycin derivatives as potent inhibitors of Hsp90” (J Med Chem, 2004).

Assays:
Heat shock protein HSP90 [1] = molecular target: T1, Heat shock protein HSP90 (Homo sapiens, UniProt P07900+P08238); assay: […] human epidermal growth factor 2 (Her-2) degradation in MCF-7 cells; format: cell-based; conditions: mcf7
Procedure, shortened: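 MCF7 cells in DMEM with 10% FBS and 10 mM HEPES, treated at 65–70% confluence with compound (1000 nM down to 3 nM, half-log steps) for 16 h. Trypsinized cells stained with PE anti-Her-2 or PE isotype control (1 µg/mL, 15 min). Flow cytometry with 10,000 events; control-subtracted mean fluorescence versus DMSO cells. EC50 = 50% Her-2 degradation; n = 2.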

Heat shock protein HSP90 [2] = molecular target: T1, Heat shock protein HSP90; assay: Concentration required to inhibit biotin-GM binding to recombinant heat shock protein 90(rHsp90); format: protein assay
Procedure, shortened: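 rHsp90 coated in PBS overnight at 4 °C. Compound at 100–0.3 µM or DMSO for 60 min at 37 °C. Then 10 µM biotinylated geldanamycin 60 min and 20 µg/mL streptavidin-phycoerythrin 60 min, both at 37 °C, with washes between. Fluorescence read at ex 485/em 580 nm, minus an uncoated-well background. % binding inhibition calculated versus DMSO.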

Heat shock protein HSP90 [3] = molecular target: T1, Heat shock protein HSP90; assay: (§1) Concentration required to inhibit Bis-ANS activity by recombinant heat shock protein 90 (rHSP90) conformational assay
Procedure, shortened: (§2)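 Compound at 100–0.3 µM or DMSO for 60 min at 37 °C, then bis-ANS (0.1 mM stock) for 30 min at 37 °C. Fluorescence read at ex 393/em 484 nm, minus a no-protein background. IC50 = 50% inhibition of bis-ANS signal versus DMSO; n = 2.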

Heat shock protein HSP90 [4] = molecular target: T1, Heat shock protein HSP90; assay: Concentration of test compound required for half-maximal inhibition of binding of Heat shock 90 KD protein by MCF-7 cell lysate assay; format: cell-based
Procedure, shortened: (§3)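 Lysate incubated ± compound 30 min at 4 °C, then with biotin-GM on streptavidin magnetic beads 1 h at 4 °C. Beads washed three times and boiled in SDS sample buffer. Bound Hsp90 detected by Western blot and band quantitation. IC50 taken as half-maximal inhibition of binding.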

[5] = Ratio of inhibitory concentration of rHsp90 and cell lysate Hsp90
Heat shock protein HSP90 [6] = molecular target: T1, Heat shock protein HSP90; assay: Concentration of test compound required for inhibition of binding of rHsp90 in MCF-7 cell lysate; format: cell-based; procedure, shortened: as §3
MCF7 = assay: Inhibitory concentration of compound against MCF-7 cells by MTS assay; format: functional, cell-based; conditions: Homo sapiens
Procedure, shortened: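 MCF7 cells seeded at 2000/well in DMEM with 10% FBS and left overnight to adhere; final culture volume 100 µL. Viability read with MTS/PMS (mixed 20:1, 20 µL per well) as A490 after 2-4 h, with cell-free medium plus MTS-PMS as background. % viable cells taken relative to untreated cells; IC50 is the concentration giving 50% viable cells; n = 2.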

[7] = as §1; design: species or system Homo sapiens; procedure, shortened: as §2

Row | IC50 (Heat shock protein HSP90 [1]) [µM] | IC50 (Heat shock protein HSP90 [2]) [µM] | IC50 (Heat shock protein HSP90 [3]) [µM] | IC50 (Heat shock protein HSP90 [4]) [µM] | Ratio [5] | IC50 [7] [µM] | SMILES | IC50 (Heat shock protein HSP90 [6]) [µM] | IC50 (MCF7) [µM]
1 | 0.18 | 1.3 | 0.9 | – | – | – | COc1cccc(C(=O)NC2=C3C[C@@H](C)C[C@H](OC)[C@H](O)[C@@H](C)/C=C(\C)[C@H](OC(N)=O)[C@@H](OC)/C=C\C=C(/C)C(=O)NC(=CC2=O)C3=O)c1 | – | –
2 | 0.4 | 5 | 4 | – | – | – | COc1ccc(C(=O)NC2=C3C[C@@H](C)C[C@H](OC)[C@H](O)[C@@H](C)/C=C(\C)[C@H](OC(N)=O)[C@@H](OC)/C=C\C=C(/C)C(=O)NC(=CC2=O)C3=O)cc1 | – | –
3 | 0.2 | 4 | 3 | – | – | – | CO[C@H]1/C=C\C=C(/C)C(=O)NC2=CC(=O)C(NC(=O)c3ccccc3)=C(C[C@@H](C)C[C@H](OC)[C@H](O)[C@@H](C)/C=C(\C)[C@@H]1OC(N)=O)C2=O | – | –
4 | 1.7 | 17 | 3 | – | 200 | – | CO[C@H]1/C=C\C=C(/C)C(=O)NC2=CC(=O)C(NC(=O)c3ccc(CN(C)C)cc3)=C(C[C@@H](C)C[C@H](OC)[C@H](O)[C@@H](C)/C=C(\C)[C@@H]1OC(N)=O)C2=O | 0.015 | > 30
5 | > 10 | 2.5 | 2.1 | – | – | – | CO[C@H]1/C=C\C=C(/C)C(=O)NC2=CC(=O)C(NC(=O)c3ccc(CN4CCCCC4)cc3)=C(C[C@@H](C)C[C@H](OC)[C@H](O)[C@@H](C)/C=C(\C)[C@@H]1OC(N)=O)C2=O | – | –
6 | 0.2 | 1 | 1.3 | – | – | – | CO[C@H]1/C=C\C=C(/C)C(=O)NC2=CC(=O)C(NC(=O)c3ccc(CN4CCN(c5ccc([N+](=O)[O-])cc5)CC4)cc3)=C(C[C@@H](C)C[C@H](OC)[C@H](O)[C@@H](C)/C=C(\C)[C@@H]1OC(N)=O)C2=O | – | –
7 | 0.8 | 5 | 8 | 0.12 | 67 | – | CO[C@H]1/C=C\C=C(/C)C(=O)NC2=CC(=O)C(NC(=O)c3ccc(CN4CCN(C)CC4)cc3)=C(C[C@@H](C)C[C@H](OC)[C@H](O)[C@@H](C)/C=C(\C)[C@@H]1OC(N)=O)C2=O | – | –
8 | 0.25 | 1.5 | 1.5 | – | – | – | CO[C@H]1/C=C\C=C(/C)C(=O)NC2=CC(=O)C(NC(=O)c3ccc(F)cc3)=C(C[C@@H](C)C[C@H](OC)[C@H](O)[C@@H](C)/C=C(\C)[C@@H]1OC(N)=O)C2=O | – | –
9 | 0.3 | 3.5 | 2 | – | – | – | CO[C@H]1/C=C\C=C(/C)C(=O)NC2=CC(=O)C(NC(=O)c3ccc([N+](=O)[O-])cc3)=C(C[C@@H](C)C[C@H](OC)[C@H](O)[C@@H](C)/C=C(\C)[C@@H]1OC(N)=O)C2=O | – | –
10 | 0.22 | 3 | 1.5 | – | – | – | COc1ccc(N2CCN(Cc3ccc(C(=O)NC4=C5C[C@@H](C)C[C@H](OC)[C@H](O)[C@@H](C)/C=C(\C)[C@H](OC(N)=O)[C@@H](OC)/C=C\C=C(/C)C(=O)NC(=CC4=O)C5=O)cc3)CC2)cc1 | – | –
11 | 0.6 | 5.5 | 5.8 | – | – | – | CO[C@H]1/C=C\C=C(/C)C(=O)NC2=CC(=O)C(NC(=O)c3ccc(CN4CCN(C5CCCCC5)CC4)cc3)=C(C[C@@H](C)C[C@H](OC)[C@H](O)[C@@H](C)/C=C(\C)[C@@H]1OC(N)=O)C2=O | – | –
12 | 1 | – | 10 | – | – | – | CO[C@H]1/C=C\C=C(/C)C(=O)NC2=CC(=O)C(NC(=O)c3cccc(CCl)c3)=C(C[C@@H](C)C[C@H](OC)[C@H](O)[C@@H](C)/C=C(\C)[C@@H]1OC(N)=O)C2=O | – | –

The remaining lines, values behind:

Row | SMILES | IC50 (Heat shock protein HSP90 [1]) [µM] | IC50 (Heat shock protein HSP90 [2]) [µM] | IC50 (Heat shock protein HSP90 [3]) [µM] | IC50 (Heat shock protein HSP90 [4]) [µM] | Ratio [5] | IC50 [7] [µM] | IC50 (Heat shock protein HSP90 [6]) [µM] | IC50 (MCF7) [µM]
13 | CO[C@H]1/C=C\C=C(/C)C(=O)NC2=CC(=O)C(NC(=O)c3cccs3)=C(C[C@@H](C)C[C@H](OC)[C@H](O)[C@@H](C)/C=C(\C)[C@@H]1OC(N)=O)C2=O | 0.4 | 2 | 3 | 0.04 | 75 | – | – | –
14 | CO[C@H]1/C=C\C=C(/C)C(=O)NC2=CC(=O)C(NC(=O)OCC(C)C)=C(C[C@@H](C)C[C@H](OC)[C@H](O)[C@@H](C)/C=C(\C)[C@@H]1OC(N)=O)C2=O | 0.12 | 4 | 4 | – | 1330 | – | 0.003 | 0.18
15 | CO[C@H]1/C=C\C=C(/C)C(=O)NC2=CC(=O)C(c3cccs3)=C(C[C@@H](C)C[C@H](OC)[C@H](O)[C@@H](C)/C=C(\C)[C@@H]1OC(N)=O)C2=O | 0.25 | 1.7 | 1.7 | 0.055 | 31 | – | – | –
16 | C=CCNC1=C2C[C@@H](C)C[C@H](OC)[C@H](O)[C@@H](C)/C=C(\C)[C@H](OC(N)=O)[C@@H](OC)/C=C/C=C(\C)C(=O)NC(=CC1=O)C2=O | – | – | – | – | 40 | 0.7 | – | –
17 | CCN(Cc1ccccc1)Cc1ccc(C(=O)NC2=C3C[C@@H](C)C[C@H](OC)[C@H](O)[C@@H](C)/C=C(\C)[C@H](OC(N)=O)[C@@H](OC)/C=C\C=C(/C)C(=O)NC(=CC2=O)C3=O)cc1 | 0.14 | 1.1 | 1 | – | 92 | – | 0.012 | 0.2
18 | CO[C@H]1/C=C\C=C(/C)C(=O)NC2=CC(=O)C(c3ccccc3)=C(C[C@@H](C)C[C@H](OC)[C@H](O)[C@@H](C)/C=C(\C)[C@@H]1OC(N)=O)C2=O | 0.28 | 3 | 3 | 0.07 | 43 | – | – | –
19 | CCCN(CCC)Cc1ccc(C(=O)NC2=C3C[C@@H](C)C[C@H](OC)[C@H](O)[C@@H](C)/C=C(\C)[C@H](OC(N)=O)[C@@H](OC)/C=C\C=C(/C)C(=O)NC(=CC2=O)C3=O)cc1 | 0.5 | 3 | 1.2 | – | – | – | – | 0.5
20 | CO[C@H]1/C=C\C=C(/C)C(=O)NC2=CC(=O)C(NC(=O)c3ccco3)=C(C[C@@H](C)C[C@H](OC)[C@H](O)[C@@H](C)/C=C(\C)[C@@H]1OC(N)=O)C2=O | 0.5 | 4 | 4 | – | – | – | – | –
21 | CO[C@H]1/C=C\C=C(/C)C(=O)NC2=CC(=O)C(NC(=O)c3ccc(CCl)cc3)=C(C[C@@H](C)C[C@H](OC)[C@H](O)[C@@H](C)/C=C(\C)[C@@H]1OC(N)=O)C2=O | 0.55 | 4 | 2 | – | – | – | – | –
22 | CCOC(=O)NC1=C2C[C@@H](C)C[C@H](OC)[C@H](O)[C@@H](C)/C=C(\C)[C@H](OC(N)=O)[C@@H](OC)/C=C\C=C(/C)C(=O)NC(=CC1=O)C2=O | 0.26 | 3 | 3 | – | – | – | – | –
23 | CO[C@H]1/C=C\C=C(/C)C(=O)NC2=CC(=O)C(NC(=O)c3ccc(CN4CCN(c5ccc(Cl)cc5)CC4)cc3)=C(C[C@@H](C)C[C@H](OC)[C@H](O)[C@@H](C)/C=C(\C)[C@@H]1OC(N)=O)C2=O | 0.25 | 1 | 1 | – | 111 | – | 0.009 | 0.15
24 | CO[C@H]1/C=C\C=C(/C)C(=O)NC2=CC(=O)C(NC(=O)c3ccc(CN4CCc5ccccc5C4)cc3)=C(C[C@@H](C)C[C@H](OC)[C@H](O)[C@@H](C)/C=C(\C)[C@@H]1OC(N)=O)C2=O | 0.2 | 1 | 1.5 | – | – | – | – | –
25 | CO[C@H]1/C=C\C=C(/C)C(=O)NC2=CC(=O)C(NC(=O)C(C)=O)=C(C[C@@H](C)C[C@H](OC)[C@H](O)[C@@H](C)/C=C(\C)[C@@H]1OC(N)=O)C2=O | 1.7 | 15 | 20 | – | – | – | – | –
26 | CO[C@H]1/C=C\C=C(/C)C(=O)NC2=CC(=O)C(NC(=O)OCc3ccc(OC(C)=O)cc3)=C(C[C@@H](C)C[C@H](OC)[C@H](O)[C@@H](C)/C=C(\C)[C@@H]1OC(N)=O)C2=O | 0.05 | 1 | 2.5 | – | – | – | – | 0.04
27 | COc1ccccc1C(=O)NC1=C2C[C@@H](C)C[C@H](OC)[C@H](O)[C@@H](C)/C=C(\C)[C@H](OC(N)=O)[C@@H](OC)/C=C\C=C(/C)C(=O)NC(=CC1=O)C2=O | 0.18 | 1.1 | 1 | – | – | – | – | –
28 | CO[C@H]1/C=C\C=C(/C)C(=O)NC2=CC(=O)C(NC(=O)OCCCCN3CCOCC3)=C(C[C@@H](C)C[C@H](OC)[C@H](O)[C@@H](C)/C=C(\C)[C@@H]1OC(N)=O)C2=O | 0.5 | 1 | 1 | 0.01 | 100 | – | – | –
29 | C=CCNC(=O)NC1=C2C[C@@H](C)C[C@H](OC)[C@H](O)[C@@H](C)/C=C(\C)[C@H](OC(N)=O)[C@@H](OC)/C=C\C=C(/C)C(=O)NC(=CC1=O)C2=O | > 10 | 35 | – | – | – | – | – | –
